Assay outcomes from PubChem BioAssay.
A selection: hits, their analogues and other compounds. The true share with any hit is near 4.1%.
Tb MetRS inh: blocks T. brucei methionyl-tRNA synthetase activity; purified T. brucei MetRS, ATP depletion, Kinase-Glo luminescence; inhibition, % at 11.9 µM; 360,000 compounds, 0.4% hits; AID 624268;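 active = inhibition above a per-plate cutoff of the control wells' mean inhibition plus 3 SD, cut at about 5.5% in these data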;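 note: 0% = DMSO wells median and 100% = median of wells with control inhibitor compound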
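Material – parasite MetRS enzyme · Medium – HEPES-MgCl2-KCl buffer plus DTT, spermine, BSA, pyrophosphatase · Reagent – ATP, methionine and E. coli bulk tRNA substrates · Times – 15 min enzyme-compound preincubation, 2 h reaction, 10 min detection, 25 °C · Measured by – luminescence of leftover ATP · Evaluation – percent inhibition relative to median high and low control wells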
TAG inh: inhibitors of triacylglycerol accumulation; inhibition, % at 12.5 µM; AID 651582; H9c2 cells, Nile Red lipid (TAG) fluorescence; cells loaded with 200 µM oleic acid; 230,000 compounds, 0.66% hits;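 active = pattern-corrected inhibition of lipid staining of at least 50% with the nuclear-stain viability signal not falling by more than 50%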;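 note: 0% = DMSO wells and 100% = triacsin C control wells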
Efflux pump mplx: blocks antifungal efflux pumps in multiplex yeast assay; inhibition, % at 10 µM; 330,000 compounds, 0.44% hits; S. cerevisiae Candida pump triplex, Nile Red efflux;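 active = plate passing quality check with inhibition over a set limit, or well fluorescence over plate mean plus 4 SD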;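 note: Nile Red retained in pooled yeast measured as flow cytometry median fluorescence; 0% = buffer negative control and 100% = Enniatin B positive control; higher means more Nile Red kept so more efflux inhibition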
SMARCA2 activ: increases SMARCA2 function in MMTV reporter cells; MG213 cells, MMTV-luciferase reporter, dexamethasone, overnight; activation, % at 9.1 µM; 370,000 compounds, 1% hits; AID 652017; in the data active = activation above about 7.8%;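 note: 0% = vehicle wells and 100% = reference activator wells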
AHR activator: human AHR activation; P35869; activation, % at 5 µM; AHR-responsive luciferase reporter cells, luminescence; AID 2796; 320,000 compounds, 2.5% hits; in the data active = activation above about 47%;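 note: 0% = vehicle wells and 100% = reference agonist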
Target sequence (P35869 whole entry, looked up): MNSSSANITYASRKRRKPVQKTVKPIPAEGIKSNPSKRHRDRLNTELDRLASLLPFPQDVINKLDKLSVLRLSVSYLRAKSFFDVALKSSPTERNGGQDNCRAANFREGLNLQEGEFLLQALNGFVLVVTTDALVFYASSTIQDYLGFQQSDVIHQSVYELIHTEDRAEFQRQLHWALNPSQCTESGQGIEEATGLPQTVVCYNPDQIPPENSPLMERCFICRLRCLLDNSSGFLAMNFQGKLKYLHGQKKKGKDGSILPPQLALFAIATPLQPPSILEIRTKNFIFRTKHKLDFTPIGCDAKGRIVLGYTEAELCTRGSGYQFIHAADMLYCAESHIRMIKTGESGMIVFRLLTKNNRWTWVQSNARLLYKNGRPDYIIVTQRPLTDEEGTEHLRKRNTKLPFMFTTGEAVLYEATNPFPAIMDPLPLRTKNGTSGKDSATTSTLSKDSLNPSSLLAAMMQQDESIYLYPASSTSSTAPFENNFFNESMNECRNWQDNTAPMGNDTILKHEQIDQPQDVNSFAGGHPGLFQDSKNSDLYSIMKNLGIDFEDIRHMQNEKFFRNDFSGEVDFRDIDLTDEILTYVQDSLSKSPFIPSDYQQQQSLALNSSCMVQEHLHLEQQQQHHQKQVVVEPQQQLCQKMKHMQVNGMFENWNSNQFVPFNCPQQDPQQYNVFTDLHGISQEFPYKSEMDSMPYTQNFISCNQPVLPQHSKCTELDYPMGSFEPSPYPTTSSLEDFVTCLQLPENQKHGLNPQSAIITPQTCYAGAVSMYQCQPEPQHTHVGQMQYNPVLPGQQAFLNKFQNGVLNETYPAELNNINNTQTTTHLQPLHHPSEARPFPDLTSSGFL
TbMetRS confirm: confirmation of Trypanosoma brucei MetRS inhibitors | AID 624412 | shares compounds with Tb MetRS inh | inhibition, % at 11.9 µM | 1,400 compounds, 93% hits | T. brucei MetRS enzyme, luminescence (ATP depletion); in the data active = inhibition above about 7%
Jurkat tox: Jurkat T cell cytotoxicity for MetRS hits; AID 624413; Jurkat cells viability, ATP luminescence; shares compounds with Tb MetRS inh; inhibition, % at 8.3 µM; 1,400 compounds, 12% hits; in the data active = inhibition above about 15%;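 note: 0% = vehicle and 100% = reference inhibitor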
TbMetRS FP orth: inhibits T. brucei methionyl tRNA synthetase in orthogonal FP test; shares compounds with Tb MetRS inh; purified T. brucei MetRS, fluorescence polarization; inhibition, % at 11.9 µM; 1,400 compounds, 44% hits; in the data active = inhibition above about 17%;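 note: 0% = vehicle wells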
Starred values were filed as active, the others as inactive; / = not tested or not shown.

SMILES | Tb MetRS inh | TAG inh | Efflux pump mplx | SMARCA2 activ | AHR activator | TbMetRS confirm | Jurkat tox | TbMetRS FP orth
CC(C)COC(=O)Nc1nnc(Cc2ccccc2)s1 | 10* | -3 | 0 | 3 | 12 | 3 | 5 | 4
NNC(=O)CSc1nc(-c2ccccc2)cn1-c1ccccc1 | 7.2* | -2 | 0 | -1 | 15 | 3 | -2 | 1
COc1cc2c(cc1NC(=O)c1cccnc1)oc1ccccc12 | 0 | / | 0 | 3 | 25 | / | / | /
CC(C)c1cc(C(C)C)c(S(=O)(=O)N2CCCC(C(=O)N3CCN(Cc4ccccc4)CC3)C2)c(C(C)C)c1 (stereo not drawn) | / | / | / | -2 | / | / | / | /
CC(=O)Nc1ccc(S(=O)(=O)N2CCC(Oc3ccc(-n4cnnn4)cc3)CC2)cc1 | 6.0* | / | 0 | -4 | 1 | 15* | 6 | 5
CN1C(=O)[C@@](O)(c2cccn2C)c2cc(Cl)ccc21 | / | / | / | -2 | / | / | / | /
Cc1ccc(NC(=O)Cn2nnc(-c3ccccc3F)n2)cc1C | / | / | / | -5 | / | / | / | /
O=C(Cn1c(CC(=O)N2CCOCC2)nc2ccccc21)Nc1ccc2c(c1)OC(F)(F)O2 | 25* | -3 | 0 | -2 | 7 | 41* | 9 | 20*
COC(=O)/C(=C\Nc1ccc(OC)cc1)NC(=O)c1ccc(Cl)cc1Cl | 20* | -14 | 0 | 0 | 9 | 57* | 7 | 30*
Cc1cccc(NC(=O)c2ccccc2OCC(=O)N2CCOCC2)c1C | -1 | / | 0 | -1 | -1 | / | / | /
O=C(NNC(=O)c1cc(-c2ccc(Cl)c(Cl)c2)nc2ccccc12)Nc1ccccc1 | 45* | 9 | 0 | 1 | 2 | 94* | 2 | 81*
COC(=O)c1ccc(Nc2cc(C)nc3ccc(C)cc23)cc1 | 0 | 16 | 0 | 3 | 13 | / | / | /
OC1(c2cccc(C(F)(F)F)c2)CCN(c2ncnc3c2[nH]c2ccc(F)cc23)CC1 | 12* | / | / | -2 | / | 24* | 34* | 13
O=C(NCCCCc1ccccc1)Nc1ccc(F)cc1 | 15* | / | 2 | -1 | 0 | 32* | -1 | 21*
OC(c1ccccc1)(c1ccccc1)C1CCN(CCCNc2ccc(C(F)(F)F)cc2)CC1 | / | / | / | -7 | / | / | / | /
O=C(/C=C/c1ccco1)NCc1ccc2c(c1)OCO2 | 0 | -10 | 0 | 3 | 1 | / | / | /
O=C(COc1ccc(Cl)cc1Cl)N/N=C/c1ccc[nH]1 | 6.6* | / | 0 | 4 | 10 | 36* | 1 | 27*
Cc1cccc(CSCCNC(=O)Nc2ccccc2)c1 | 15* | -3 | -1 | 0 | -2 | 24* | -5 | 14
C#CCN1CC(N(C)CCOC(=O)c2ccc([N+](=O)[O-])cc2)CS1(=O)=O (stereo not drawn) | / | / | / | -4 | / | / | / | /
OCCCn1c(C2CCCN2c2nc(-c3ccc(Cl)cc3)cs2)nc2cc(Cl)c(Cl)cc21 (stereo not drawn) | 0 | 39 | 0 | 0 | 20 | / | / | /
O=C(C=C1NCCN1)c1ccccc1 | -1 | 0 | 0 | -1 | 0 | / | / | /
CCOC(=O)N[C@H](C(=O)N1CCC[C@H]1C(=O)NCCc1ccccc1Cl)c1ccccc1 | / | / | / | -3 | / | / | / | /
Cc1ccc(NC(=O)[C@H]2CC(=O)O[C@@H]2c2ccccc2)c(C)c1 | / | / | / | -4 | / | / | / | /
c1ccc2c(c1)nc(N1CCOCC1)c1c3ccccc3[nH]c21 | 12* | / | 0 | 1 | 95* | 4 | -3 | 5
CCOCC(=O)NC(=O)N1C[C@H]2CON(C)[C@H]2C[C@H]1c1ccc(OC)cc1 | / | / | / | -3 | / | / | / | /
SMILES | Tb MetRS inh | TAG inh | Efflux pump mplx | SMARCA2 activ | AHR activator | TbMetRS confirm | Jurkat tox | TbMetRS FP orth
Cc1ccc(S(=O)(=O)/C(C#N)=C/c2c[nH]c3ccccc23)cc1 | 19* | / | 1 | -5 | 25 | 40* | -1 | 24*
O=C(NCc1cc(Cl)cc(Cl)c1)c1ccc2nc([C@H]3C[C@H](O)[C@@H](CO)O3)[nH]c2c1 | 22* | 6 | / | -2 | / | 49* | -2 | 33*
COc1ccc(OC)c(C2C(C#N)=C(N)Oc3cc(C)n(Cc4ccccn4)c(=O)c32)c1 (stereo not drawn) | 89* | / | 0 | -5 | -1 | 15* | -8 | 10
CN(Cc1ccccc1)S(=O)(=O)c1cccc(C(=O)OCc2ccccc2Cl)c1 | / | / | / | 0 | / | / | / | /
CCN(CC)c1ccc(NC(=O)c2cc3c(C)nn(-c4ccccc4)c3s2)cc1 | / | / | / | -2 | / | / | / | /
N#C/C(=C\C=C\c1ccccc1[N+](=O)[O-])C(=O)NCc1ccccc1 | 13* | / | 0 | 2 | 7 | 30* | 77* | 12
Cc1ccc(NC(=O)CCC(=O)OCc2ccc(Br)cc2)cc1 | 17* | / | 3 | -5 | 0 | 26* | -6 | 12
COc1cccc(C(CC2=CCCCC2)NC(=O)C(F)(F)F)c1 (stereo not drawn) | / | / | / | -2 | / | / | / | /
O=C(NN1C(=O)/C(=C/c2ccc(O)cc2)SC1=S)c1cccc(O)c1 | 6.7* | / | 0 | 0 | -3 | 14* | 8 | 24*
O=C(COc1ccccc1)Nc1ccccc1F | -1 | 3 | 0 | 5 | 0 | / | / | /
O=C(c1ccc(-n2cncn2)c([N+](=O)[O-])c1)N1CCN(c2cccc(Cl)c2)CC1 | 5.8* | 21 | 0 | -1 | 3 | 20* | 5 | 6
